From ChEMBL document CHEMBL1129944, “[[(Arylpiperazinyl)alkyl]thio]thieno[2,3-d]pyrimidinone derivatives as high-affinity, selective 5-HT1A receptor ligands” (J Med Chem, 1997)

Tests used:
[1] = molecular target: Serotonin 1a (5-HT1a) receptor/Adrenergic receptor alpha-1 (Rattus norvegicus) (UniProt P15823+P23944+P43140+P19327); test: Selectivity for alpha-1-adrenergic receptor to that of 5-HT1A receptor.; format: protein assay
How it was run: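 Ratio of IC50 at α1-adrenoceptors ([3H]prazosin, rat cortex) to IC50 at 5-HT1A receptors ([3H]-8-OH-DPAT, rat hippocampus). Each IC50 came from radioligand displacement curves.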

[2] = molecular target: T1, Adrenergic receptor alpha-1 (Rattus norvegicus, UniProt P15823+P23944+P43140); test: In vitro inhibitory concentration against radioligand [3H]prazosin binding to alpha-1 adrenergic receptor in rat cortical membrane.; format: cell membranes
T1 sequence (P15823 whole entry): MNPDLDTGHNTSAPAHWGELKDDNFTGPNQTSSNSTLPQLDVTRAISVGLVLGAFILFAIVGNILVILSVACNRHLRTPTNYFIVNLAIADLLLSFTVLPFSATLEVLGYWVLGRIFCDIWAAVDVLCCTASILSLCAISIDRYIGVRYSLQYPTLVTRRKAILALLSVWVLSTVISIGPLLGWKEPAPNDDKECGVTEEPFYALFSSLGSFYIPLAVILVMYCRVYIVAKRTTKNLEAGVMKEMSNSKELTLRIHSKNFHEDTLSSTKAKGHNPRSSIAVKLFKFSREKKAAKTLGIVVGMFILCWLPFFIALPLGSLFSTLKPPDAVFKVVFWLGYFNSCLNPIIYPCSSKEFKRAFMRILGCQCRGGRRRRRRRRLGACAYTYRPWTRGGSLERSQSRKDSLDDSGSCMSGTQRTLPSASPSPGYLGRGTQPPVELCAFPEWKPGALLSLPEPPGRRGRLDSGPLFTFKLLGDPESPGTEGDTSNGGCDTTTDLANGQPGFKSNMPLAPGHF
T1 sequence (P23944 whole entry): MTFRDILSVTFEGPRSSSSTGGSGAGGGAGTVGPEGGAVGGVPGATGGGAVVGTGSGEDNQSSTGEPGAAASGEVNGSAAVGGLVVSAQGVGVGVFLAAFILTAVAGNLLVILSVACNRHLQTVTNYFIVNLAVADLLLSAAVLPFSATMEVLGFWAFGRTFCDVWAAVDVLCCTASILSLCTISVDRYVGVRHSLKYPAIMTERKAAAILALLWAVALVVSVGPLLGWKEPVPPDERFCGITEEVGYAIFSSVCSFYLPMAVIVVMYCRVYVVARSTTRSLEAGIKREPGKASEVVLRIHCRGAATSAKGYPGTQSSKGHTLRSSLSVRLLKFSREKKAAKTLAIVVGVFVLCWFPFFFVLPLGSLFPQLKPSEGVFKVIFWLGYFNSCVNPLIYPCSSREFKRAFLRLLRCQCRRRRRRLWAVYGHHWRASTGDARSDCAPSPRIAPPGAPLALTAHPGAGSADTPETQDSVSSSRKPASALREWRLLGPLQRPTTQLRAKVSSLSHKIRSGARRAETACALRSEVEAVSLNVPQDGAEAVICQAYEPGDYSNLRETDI
T1 sequence (P43140 whole entry): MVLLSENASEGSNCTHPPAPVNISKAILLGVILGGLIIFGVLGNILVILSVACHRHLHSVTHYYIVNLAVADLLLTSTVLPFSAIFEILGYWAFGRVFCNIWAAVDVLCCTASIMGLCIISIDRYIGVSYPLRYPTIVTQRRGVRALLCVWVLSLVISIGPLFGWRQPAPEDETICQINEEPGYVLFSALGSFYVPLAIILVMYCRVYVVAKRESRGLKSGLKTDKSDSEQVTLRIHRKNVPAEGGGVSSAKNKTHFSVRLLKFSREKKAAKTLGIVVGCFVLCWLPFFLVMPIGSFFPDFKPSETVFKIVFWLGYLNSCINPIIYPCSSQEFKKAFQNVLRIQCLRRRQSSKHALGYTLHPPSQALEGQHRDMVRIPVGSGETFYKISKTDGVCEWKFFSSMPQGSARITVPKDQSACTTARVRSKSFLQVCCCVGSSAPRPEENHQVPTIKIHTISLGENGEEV
How it was run: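 Male CRL:CD(SD)BR-COBS rats (~150 g) were decapitated. Cortex was homogenized in 50 mM Tris-HCl pH 7.4, spun at 50000g, given 10 min at 37 °C and washed. Incubation buffer had 0.1% ascorbic acid and 10 μM pargyline. GF/B filtration and scintillation counting; IC50 from dose-inhibition curves.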

[3] = molecular target: T2, 5-hydroxytryptamine receptor 1A (Rattus norvegicus, UniProt P19327); test: In vitro inhibitory concentration against radioligand [3H]8-OH-DPAT binding to 5-hydroxytryptamine 1A receptor in rat hippocampal membrane.; format: cell membranes, Hippocampus
T2 sequence (P19327 whole entry): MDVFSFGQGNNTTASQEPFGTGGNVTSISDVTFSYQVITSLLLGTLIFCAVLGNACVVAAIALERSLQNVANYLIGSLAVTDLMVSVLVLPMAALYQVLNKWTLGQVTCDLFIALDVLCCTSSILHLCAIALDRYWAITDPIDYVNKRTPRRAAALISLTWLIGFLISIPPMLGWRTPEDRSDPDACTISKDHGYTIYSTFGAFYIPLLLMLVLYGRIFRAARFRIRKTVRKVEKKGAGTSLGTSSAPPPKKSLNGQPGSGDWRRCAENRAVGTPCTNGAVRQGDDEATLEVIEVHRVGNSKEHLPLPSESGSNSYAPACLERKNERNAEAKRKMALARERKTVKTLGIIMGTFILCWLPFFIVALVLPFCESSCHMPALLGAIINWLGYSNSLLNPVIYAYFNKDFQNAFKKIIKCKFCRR
How it was run: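 Rat hippocampal membranes (male SD rats, ~150 g) were washed in 50 mM Tris-HCl pH 7.4, including 10 min at 37 °C. Incubation buffer contained 4 mM CaCl2 and 10 μM pargyline. Filtered onto GF/B and counted; 50% inhibitory concentration from fitted curves.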

[4] = molecular target: T3, 5-hydroxytryptamine receptor 1A (Rattus norvegicus) (UniProt P19327); test: Compound at 10E-5 M was tested in vitro for the inhibition of radioligand [3H]8-OH-DPAT binding to 5-hydroxytryptamine 1A receptor in rat hippocampal membrane; format: cell membranes; settings: Hippocampus
T3 sequence (whole entry): T2 sequence (P19327 whole entry)

[5] = molecular target: Adrenergic receptor alpha-1 (Rattus norvegicus) (UniProt P15823+P23944+P43140); test: Compound at 10E-5 M was tested in vitro for the inhibition of radioligand [3H]-prazosin binding to Alpha-1 adrenergic receptor in rat cortical membrane; format: cell membranes

| Structure (SMILES) | Selectivity [1] | IC50 [2] [nM] | IC50 [3] [nM] | inhibition [4] [%] | inhibition [5] [%] |
| --- | --- | --- | --- | --- | --- |
| Oc1nc(SCCCN2CCN(c3ccccc3Cl)CC2)nc2sc3c(c12)CCCC3 | 0.2 | 168 | – | – | – |
| COc1ccccc1N1CCN(CCCSc2nc3sc4c(c3c(=O)n2C)CCCC4)CC1 | 9 | 64 | 7 | – | – |
| COc1ccc(N2CCN(CCCSc3nc(O)c4c(C)c(C)sc4n3)CC2)cc1 | – | – | – | < 50 | < 50 |
| COc1ccccc1N1CCN(CCCn2c(SC)nc3sc4c(c3c2=O)CCCC4)CC1 | 0.2 | 95 | 511 | – | – |
| COc1ccccc1N1CCN(CCSc2nc3sc4c(c3c(=O)[nH]2)CCCC4)CC1 | – | – | 97 | – | – |
| Cc1sc2nc(SCCCN3CCN(c4ncccn4)CC3)nc(O)c2c1C | 5 | 1098 | – | – | – |
| COc1ccccc1N1CCN(CCCSc2nc(O)c3c4c(sc3n2)CCCC4)CC1 | 0.6 | 38 | – | – | – |
| COc1ccccc1N1CCN(CCCSc2nc(O)c3c(n2)sc2ccccc23)CC1 | 2 | 91 | 46 | – | – |
| COc1ccccc1N1CCN(CCCSc2nc3sc4c(c3c(=O)n2N)CCCC4)CC1 | 30 | 39 | 1.3 | – | – |
| COc1ccccc1N1CCN(CCCOc2nc(SC)nc3sc4c(c23)CCCC4)CC1 | 0.05 | 75 | 1420 | – | – |
| Cc1sc2nc(SCCCN3CCN(c4ccccc4Cl)CC3)[nH]c(=O)c2c1C | – | – | 460 | – | – |
| O=c1[nH]c(SCCCN2CCN(c3cccc4ccccc34)CC2)nc2sc(-c3ccccc3)cc12 | – | – | 2010 | – | – |
| Cc1sc2nc(SCCCN3CCN(c4ccccc4Cl)CC3)nc(O)c2c1C | 0.35 | 161 | – | – | – |
| COc1ccccc1N1CCN(CCCSc2nc(O)c3cc(-c4ccccc4)sc3n2)CC1 | 0.6 | 224 | 386 | – | – |
| Cc1sc2nc(SCCCN3CCN(c4ncccn4)CC3)n(C)c(=O)c2c1C | 31 | 2030 | 65 | – | – |
| COc1ccccc1N1CCN(CCc2nn3c(=O)c4c(C)c(C)sc4nc3s2)CC1 | 3 | 125 | 42 | – | – |
| Cc1ccc(N(CC2=NCCN2)c2cccc(O)c2)cc1 | – | – | – | < 50 | – |
| Cc1sc2nc(SCCCN3CCN(c4ccccc4)CC3)n(N)c(=O)c2c1C | 13 | 43 | 3.3 | – | – |
| COc1ccccc1N1CCN(CCCSc2nc3sc(C)c(C)c3c(=O)n2C)CC1 | 9 | 27 | 3 | – | – |

| Structure (SMILES) | Selectivity [1] | IC50 [2] [nM] | IC50 [3] [nM] | inhibition [4] [%] | inhibition [5] [%] |
| --- | --- | --- | --- | --- | --- |
| O=c1[nH]c(SCCCN2CCN(c3ccccc3Cl)CC2)nc2sc3c(c12)CCCC3 | – | – | 943 | – | – |
| COc1ccccc1N1CCN(CCSc2nc(O)c3c4c(sc3n2)CCCC4)CC1 | 0.2 | 20 | – | – | – |
| O=c1[nH]c(SCCCN2CCN(c3cccc4ccccc34)CC2)nc2sc3c(c12)CCCC3 | – | – | 371 | – | – |
| Oc1nc(SCCCN2CCN(c3cccc4ccccc34)CC2)nc2sc3c(c12)CCCC3 | 1 | 445 | – | – | – |
| Cc1sc2nc(SCCCN3CCN(c4ccc(Cl)cc4)CC3)nc(O)c2c1C | – | – | – | < 50 | < 50 |
| Cc1sc2nc(SCCCN3CCN(c4ncccn4)CC3)[nH]c(=O)c2c1C | – | – | 226 | – | – |
| COc1ccccc1N1CCN(CCCSc2nc(O)c3c(C)c(C)sc3n2)CC1 | 2 | 40 | 24 | – | – |
| COc1ccccc1N1CCN(CCCSc2nc3sccc3c(=O)n2N)CC1 | 2 | 2.9 | 1.2 | – | – |
| Cc1sc2[nH]c(=S)n(N)c(=O)c2c1C | – | > 10000 | – | < 50 | – |
| COc1ccccc1N1CCN(CCCSc2nc3sc4c(c3c(=O)[nH]2)CCCC4)CC1 | – | – | 59 | – | – |
| Oc1nc(SCCCN2CCN(c3ncccn3)CC2)nc2sc3c(c12)CCCC3 | 3.5 | 1814 | 505 | – | – |
| NCCc1c[nH]c2ccc(O)cc12 | – | – | – | – | < 50 |
| COc1ccccc1N1CCN(CCCSc2nc3ccccc3c(=O)n2N)CC1 | 8 | 4 | 0.5 | – | – |
| Cc1sc2nc(SCCCN3CCN(c4cccc(Cl)c4)CC3)nc(O)c2c1C | 0.3 | 299 | 986 | – | – |
| Cc1sc2nc(SCCCN3CCN(c4cccc5ccccc45)CC3)[nH]c(=O)c2c1C | – | – | 355 | – | – |
| Cc1sc2nc(SCCCN3CCN(c4cccc5ccccc45)CC3)nc(O)c2c1C | 2.5 | 886 | – | – | – |
| COc1ccccc1N1CCN(CCCSc2nc3sc(C)c(C)c3c(=O)n2Nc2ccccc2)CC1 | 0.06 | 32 | 497 | – | – |
| Oc1nc(SCCCN2CCN(c3cccc4ccccc34)CC2)nc2sc(-c3ccccc3)cc12 | 1 | 2454 | – | – | – |
